According to ChEMBL document CHEMBL5724801, “EUbOPEN Chemogenomics Library - Multiplex” (2024):
Several values for one entry are separate records, joined by “and”; a condition that tells them apart may be missing. Equal entries are not always repeated.

Tested on: U2OS
Assay: Multiplex assay against U2OS
Format: toxicity, cell-based
Conditions: human
How it was run: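 Compound was added to live cells that had been stained at seeding with Hoechst33342, BioTracker Green Microtubule Cytoskeleton Dye, MitoTracker Red and Annexin V Alexa Fluor 680, and imaging followed on a CQ1 microscope at 37°C and 5% CO2. CellPathfinder machine-learning gating divided cells into Hoechst high-intensity objects or normal cells, normal cells into healthy, pyknosed or fragmented nuclei, and pyknosed cells into mitotic or apoptotic. Tubulin, mitochondrial-mass and membrane-permeability phenotypes are per cents of healthy-nucleus cells.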

[1] = 12 h, 1 µM, compound concentration 1 uM
[2] = 12 h, 10 µM, compound concentration 10 uM
[3] = 24 h, 1 µM, compound concentration 1 uM
[4] = 24 h, 10 µM, compound concentration 10 uM
[5] = 48 h, 1 µM, compound concentration 1 uM
[6] = 48 h, 10 µM, compound concentration 10 uM

CCn1cnc2c(-c3ccc(F)c(-c4ccc(S(=O)(=O)CC)cc4OC)c3)cnnc21 [DARIGABAT]
Population Apoptotic (%) [1]: 18.37% and 38.1% | Population Fragmented Nuclei (%) [1]: 2.41% and 2.26% | Population Healthy Nuclei (%) [1]: 84.49% and 81.95% | Population Hoechst High Intensity Objects (%) [1]: 0% | Population Membrane Permeable-Phenotype (%) [1]: 0.95% and 3.67% | Population Mitochondria Different-Phenotype (%) [1]: 0% and 6.42% | Population Mitotic Cells (%) [1]: 81.63% and 61.9% | Population Normal (%) [1]: 100% | Population Pyknosed Nuclei (%) [1]: 13.1% and 15.79% | Population Tubulin-Different-Phenotype (%) [1]: 1.58% and 0.92% | Total Cell Count [1]: 374 and 133 | Population Apoptotic (%) [2]: 35.44% and 27.5% | Population Fragmented Nuclei (%) [2]: 2.35% and 3.87% | Population Healthy Nuclei (%) [2]: 74.41% and 70.32% | Population Hoechst High Intensity Objects (%) [2]: 0% and 0.64% | Population Membrane Permeable-Phenotype (%) [2]: 3.95% and 3.67% | Population Mitotic Cells (%) [2]: 64.56% and 72.5% | Population Normal (%) [2]: 100% and 99.36% | Population Pyknosed Nuclei (%) [2]: 25.81% | Total Cell Count [2]: 340 and 156 | Population Apoptotic (%) [3]: 28.12% and 48% | Population Fragmented Nuclei (%) [3]: 1.34% and 1.64% | Population Healthy Nuclei (%) [3]: 86.42% and 84.7% | Population Hoechst High Intensity Objects (%) [3]: 0% | Population Membrane Permeable-Phenotype (%) [3]: 0.66% and 4.52% | Population Mitochondria Different-Phenotype (%) [3]: 0% and 1.94% | Population Mitotic Cells (%) [3]: 71.88% and 52% | Population Normal (%) [3]: 100% | Population Pyknosed Nuclei (%) [3]: 12.24% and 13.66% | Population Tubulin-Different-Phenotype (%) [3]: 2.21% and 0% | Total Cell Count [3]: 523 and 183 | Population Apoptotic (%) [4]: 49.55% and 36% | Population Fragmented Nuclei (%) [4]: 3.86% and 1.2% | Population Healthy Nuclei (%) [4]: 67.61% and 68.67% | Population Hoechst High Intensity Objects (%) [4]: 0% | Population Membrane Permeable-Phenotype (%) [4]: 3.04% and 5.26% | Population Mitotic Cells (%) [4]: 50.45% and 64% | Population Normal (%) [4]: 100% | Population Pyknosed Nuclei (%) [4]: 28.53% and 30.12% | Population Tubulin-Different-Phenotype (%) [4]: 11.79% and 2.63% | Total Cell Count [4]: 389 and 166 | Population Apoptotic (%) [5]: 49.52% and 51.28% | Population Fragmented Nuclei (%) [5]: 5.85% and 2.9% | Population Healthy Nuclei (%) [5]: 81.07% and 82.97% | Population Hoechst High Intensity Objects (%) [5]: 0% | Population Membrane Permeable-Phenotype (%) [5]: 0.61% and 2.62% | Population Mitochondria Different-Phenotype (%) [5]: 0% and 3.49% | Population Mitotic Cells (%) [5]: 50.48% and 48.72% | Population Normal (%) [5]: 100% | Population Pyknosed Nuclei (%) [5]: 13.08% and 14.13% | Population Tubulin-Different-Phenotype (%) [5]: 1.84% and 0.87% | Total Cell Count [5]: 803 and 276 | Population Apoptotic (%) [6]: 64.56% and 67.12% | Population Fragmented Nuclei (%) [6]: 3.84% and 5.23% | Population Healthy Nuclei (%) [6]: 52.88% and 47.06% | Population Hoechst High Intensity Objects (%) [6]: 0% | Population Membrane Permeable-Phenotype (%) [6]: 7.25% and 11.11% | Population Mitotic Cells (%) [6]: 35.44% and 32.88% | Population Normal (%) [6]: 100% | Population Pyknosed Nuclei (%) [6]: 43.29% and 47.71% | Population Tubulin-Different-Phenotype (%) [6]: 24.87% and 11.11% | Total Cell Count [6]: 365 and 153

COc1ccc(Cl)cc1[C@]1(F)C(=O)Nc2cc(C(F)(F)F)ccc21 [FLINDOKALNER]
Population Apoptotic (%) [1]: 40.48% and 33.33% | Population Fragmented Nuclei (%) [1]: 1.33% and 3.73% | Population Healthy Nuclei (%) [1]: 87.53% and 81.37% | Population Hoechst High Intensity Objects (%) [1]: 0% | Population Membrane Permeable-Phenotype (%) [1]: 1.21% and 0.76% | Population Mitochondria Different-Phenotype (%) [1]: 0.3% and 7.63% | Population Mitotic Cells (%) [1]: 59.52% and 66.67% | Population Normal (%) [1]: 100% | Population Pyknosed Nuclei (%) [1]: 11.14% and 14.91% | Population Tubulin-Different-Phenotype (%) [1]: 0.61% and 0.76% | Total Cell Count [1]: 377 and 161 | Population Apoptotic (%) [2]: 21.43% and 29.17% | Population Fragmented Nuclei (%) [2]: 2.21% and 3.35% | Population Healthy Nuclei (%) [2]: 86.19% and 83.24% | Population Hoechst High Intensity Objects (%) [2]: 0% | Population Membrane Permeable-Phenotype (%) [2]: 0.64% and 5.37% | Population Mitochondria Different-Phenotype (%) [2]: 0% and 12.08% | Population Mitotic Cells (%) [2]: 78.57% and 70.83% | Population Normal (%) [2]: 100% | Population Pyknosed Nuclei (%) [2]: 11.6% and 13.41% | Population Tubulin-Different-Phenotype (%) [2]: 1.6% and 1.34% | Total Cell Count [2]: 362 and 179 | Population Apoptotic (%) [3]: 41.67% and 37.93% | Population Fragmented Nuclei (%) [3]: 1.57% and 1.48% | Population Healthy Nuclei (%) [3]: 88.98% and 84.24% | Population Hoechst High Intensity Objects (%) [3]: 0% | Population Membrane Permeable-Phenotype (%) [3]: 0.22% and 2.34% | Population Mitochondria Different-Phenotype (%) [3]: 0.22% and 5.26% | Population Mitotic Cells (%) [3]: 58.33% and 62.07% | Population Normal (%) [3]: 100% | Population Pyknosed Nuclei (%) [3]: 9.45% and 14.29% | Population Tubulin-Different-Phenotype (%) [3]: 0.88% and 0.58% | Total Cell Count [3]: 508 and 203 | Population Apoptotic (%) [4]: 29.63% and 42.11% | Population Fragmented Nuclei (%) [4]: 1.38% and 4.65% | Population Healthy Nuclei (%) [4]: 88.02% and 77.67% | Population Hoechst High Intensity Objects (%) [4]: 0% | Population Membrane Permeable-Phenotype (%) [4]: 1.34% and 7.78% | Population Mitochondria Different-Phenotype (%) [4]: 0% and 8.38% | Population Mitotic Cells (%) [4]: 70.37% and 57.89% | Population Normal (%) [4]: 100% | Population Pyknosed Nuclei (%) [4]: 10.61% and 17.67% | Population Tubulin-Different-Phenotype (%) [4]: 1.34% and 0% | Total Cell Count [4]: 509 and 215 | Population Apoptotic (%) [5]: 38.67% and 50% | Population Fragmented Nuclei (%) [5]: 2.32% and 1.61% | Population Healthy Nuclei (%) [5]: 89.42% and 82.32% | Population Hoechst High Intensity Objects (%) [5]: 0% | Population Membrane Permeable-Phenotype (%) [5]: 1.48% and 1.56% | Population Mitochondria Different-Phenotype (%) [5]: 0.12% and 5.08% | Population Mitotic Cells (%) [5]: 61.33% and 50% | Population Normal (%) [5]: 100% | Population Pyknosed Nuclei (%) [5]: 8.27% and 16.08% | Population Tubulin-Different-Phenotype (%) [5]: 0.74% and 0.78% | Total Cell Count [5]: 907 and 311 | Population Apoptotic (%) [6]: 34.18% and 46.94% | Population Fragmented Nuclei (%) [6]: 2.33% and 1.38% | Population Healthy Nuclei (%) [6]: 89.31% and 85.12% | Population Hoechst High Intensity Objects (%) [6]: 0% | Population Membrane Permeable-Phenotype (%) [6]: 0.83% and 3.24% | Population Mitochondria Different-Phenotype (%) [6]: 0% and 5.18% | Population Mitotic Cells (%) [6]: 65.82% and 53.06% | Population Normal (%) [6]: 100% | Population Pyknosed Nuclei (%) [6]: 8.36% and 13.5% | Population Tubulin-Different-Phenotype (%) [6]: 1.3% and 0.32% | Total Cell Count [6]: 945 and 363
